Test results published in ChEMBL document CHEMBL2093137, “WHO-TDR NTD Screening”.
Values after ≈ are worked out from the molar mass of the structure shown.

Legend:
[1] = tested on: Trypanosoma brucei brucei; test: WHO-TDR: Human African Trypanosomiasis (HAT); type: functional, organism-based; details: Squib-427
Summary of the method: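 Whole-organism screen of a 10,000-compound diverse library from Life Chemicals, filtered for drug-likeness and reactive groups, against bloodstream forms of Trypanosoma brucei Squib 427 strain. The assay followed previously published standard procedures, with reference drugs as positive controls. Antiparasitic potency is reported as IC50.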

Schistosoma mansoni [2] = test: (§1) WHO-TDR: Schistosomiasis; type: functional; parameters: concentration or dose not given beside the values
Summary of the method: (§2)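 Percent inhibition and IC50 describe activity against whole Schistosoma mansoni worms of the Puerto Rican strain, tested as larvae and/or adults. The compounds screened were a diverse set of 10,000 from Life Chemicals, filtered for drug-likeness and reactive groups. Testing followed previously published standard procedures, with a reference drug as positive control.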

Onchocerca lienalis = test: (§3) WHO-TDR: Onchocerciasis; type: functional; parameters: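 at 12.5 µM on microfilariae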
Summary of the method: (§4)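 Percent inhibition and IC50 describe activity against microfilariae of Onchocerca ochengi or Onchocerca lienalis, used as animal-pathogen substitutes for the human parasite. The compounds tested made up a 10,000-member diverse library from Life Chemicals.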

Trypanosoma cruzi = test: WHO-TDR: Chagas disease; type: functional, organism-based, Homo sapiens; details: MRC5
Summary of the method: (§5)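 Whole-organism screen of a 10,000-compound diverse library from Life Chemicals, filtered for drug-likeness and reactive groups, against intracellular amastigotes of Trypanosoma cruzi Tulahuen CL2 beta-galactosidase strain grown in MRC-5SV2 human lung fibroblast host cells. The assay followed previously published standard procedures, with a reference drug as positive control. Antiparasitic potency is reported as IC50.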

Brugia malayi [3] = test: (§6) WHO-TDR: Lymphatic Filariasis; type: functional; parameters: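 tested at 10 µM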
Summary of the method: (§7)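 The screening set was a 10,000-compound diverse library from Life Chemicals, filtered for drug-likeness and for reactive groups. It was run against Brugia malayi microfilariae as whole organisms, using previously published standard procedures. Reference drugs acted as positive controls, and activity is reported both as percent inhibition and as IC50.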

Brugia malayi [4] = test: as §6; type: functional, organism-based; summary of the method: as §7
Leishmania infantum = test: WHO-TDR: Leishmaniasis; type: functional, organism-based, Mus musculus; details: Macrophage
Summary of the method: as §5, with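 “Leishmania infantum MHOM/MA(BE)/67” for “Trypanosoma cruzi Tulahuen CL2 beta-galactosidase strain grown”, “murine peritoneal macrophage” for “MRC-5SV2 human lung fibroblast”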

Plasmodium falciparum K1 = test: WHO-TDR: Malaria; type: functional, organism-based, Homo sapiens; details: Erythrocyte
Summary of the method: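 Whole-organism screen of a 10,000-compound diverse library from Life Chemicals, filtered for drug-likeness and reactive groups, against intra-erythrocytic Plasmodium falciparum K1 strain in human red blood cells. The assay followed previously published standard procedures, with a reference drug as positive control. Antiplasmodial potency is reported as IC50.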

[5] = WHO-TDR: Cytotoxicity; type: toxicity, cell-based; details: human, MRC5 cells
Brugia malayi [6] = test: as §6; type: functional; parameters: concentration or dose not given beside the values; summary of the method: as §7; remark: listed apart in the source
Schistosoma mansoni [7] = test: as §1; type: functional, organism-based; summary of the method: as §2
Onchocerca ochengi = test: as §3; type: functional; parameters: concentration or dose not given beside the values; summary of the method: as §4;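 also: at 12.5 µM on microfilariae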

Structure (SMILES) | IC50 [1] [µg/mL] | IC50 (Brugia malayi [4]) [µM] | IC50 (Leishmania infantum) [µg/mL] | IC50 (Plasmodium falciparum K1) [µg/mL] | IC50 (Schistosoma mansoni [7]) [µg/mL] | % Inhibition (Schistosoma mansoni [2]) [%] | % Inhibition (Onchocerca lienalis) [%] | IC50 (Trypanosoma cruzi) [µg/mL] | % Inhibition (Brugia malayi [3]) [%] | IC50 [5] [µg/mL] | % Inhibition (Brugia malayi [6]) [%] | % Inhibition (Onchocerca ochengi) [%]
COc1ccc(Cl)cc1NC(=O)CSc1nccn1-c1cccc(C)c1C | > 12.9 | 3.94 | > 12.1 | > 12.1 |  | 0 | 46.67 | 2.76 (≈ 6.86 µM) | 25 | > 12.1 | 100 | 
O=C(CCCSc1ccc(F)cc1)N1CCN(c2nc3ccc(Cl)cc3s2)CC1 | > 13.5 | 3.54 | 4.37 (≈ 9.71 µM) | > 13.5 |  | 0 | 12.34 | > 13.5 | 40 | > 13.5 | 100 | 
C#CCn1/c(=N\C(=O)c2cc(C)no2)sc2cc(S(N)(=O)=O)ccc21 | > 11.3 |  | > 11.3 | > 11.3 | 3.16 (≈ 8.39 µM) | 100 |  | > 11.3 |  | > 11.3 | 0 | 0
O=C(Cc1csc(NC(=O)C2CCC(=O)N2)n1)NCc1ccccn1 (centres undefined) | > 10.8 |  | > 10.8 | > 10.8 | 2.48 (≈ 6.9 µM) | 100 |  | > 10.8 |  | > 10.8 | 20 | 0
O=C(NCCOc1ccc2nnc(-c3ccccc3)n2n1)c1ccccc1C(F)(F)F | > 12.8 |  | > 12.8 | > 12.8 | 3.38 (≈ 7.91 µM) | 100 |  | > 12.8 |  | > 12.8 | 33.33 | 0
Cc1nn(-c2ccccc2)c2[nH]cc(C(=O)Nc3ccc(F)c(Cl)c3)c(=O)c12 | 4.14 (≈ 10.4 µM) | 5.95 | 2.34 (≈ 5.9 µM) | > 11.9 |  | 62.5 | -1 | 1.96 (≈ 4.93 µM) | 33.33 | 1 (≈ 2.53 µM) | 100 | 

More lines, main results first:

IC50 [1] [µg/mL] | IC50 (Brugia malayi [4]) [µM] | IC50 (Leishmania infantum) [µg/mL] | IC50 (Plasmodium falciparum K1) [µg/mL] | IC50 (Schistosoma mansoni [7]) [µg/mL] | Structure (SMILES) | % Inhibition (Schistosoma mansoni [2]) [%] | % Inhibition (Onchocerca lienalis) [%] | IC50 (Trypanosoma cruzi) [µg/mL] | % Inhibition (Brugia malayi [3]) [%] | IC50 [5] [µg/mL] | % Inhibition (Brugia malayi [6]) [%] | % Inhibition (Onchocerca ochengi) [%]
4.9 (≈ 10.3 µM) | 6.05 | 5.81 (≈ 12.3 µM) | > 15.3 |  | O=C(CCS(=O)(=O)c1ccccc1)N(CCCN1CCOCC1)c1nc2ccccc2s1 | 0 | 9.31 | 8.52 (≈ 18 µM) | 60 | 2.88 (≈ 6.09 µM) | 100 | 
0.45 (≈ 0.971 µM) | 5.19 | 4.5 (≈ 9.71 µM) | 3.71 (≈ 8 µM) |  | O=C(Nc1nc2c(s1)CSc1ccccc1-2)C1CCCN1S(=O)(=O)c1cccs1 (centres undefined) | 100 | 93 | 0.5 (≈ 1.08 µM) | 0 | 1.88 (≈ 4.06 µM) | 100 | 
2.24 (≈ 4.49 µM) | 3.97 | > 14.9 | > 14.9 |  | CN(Cc1ccco1)S(=O)(=O)c1ccc(C(=O)Nc2nc3c(s2)CSc2ccccc2-3)cc1 | 91.7 | 0 | 3.86 (≈ 7.76 µM) | 40 | > 14.9 | 100 | 
> 9.43 |  | > 9.43 | > 9.43 | 2.21 (≈ 7.03 µM) | CCOC(=O)c1oc2ccccc2c1NC(=O)c1cc(C)no1 | 100 |  | > 9.43 |  | > 9.43 | 20 | 0
> 13.3 |  | 4.29 (≈ 9.71 µM) | > 13.3 | 3.58 (≈ 8.1 µM) | COc1ccc(Cl)cc1C(=O)NCCOc1ccc2nnc(-c3ccc(F)cc3)n2n1 | 100 |  | > 13.3 |  | > 13.3 | 33.33 | 0
> 11.4 |  | > 11.4 | 6.4 (≈ 16.9 µM) | 3.15 (≈ 8.3 µM) | O=C(CCC1CCCCC1)N1CCN(c2ccc(-c3cccnc3)nn2)CC1 | 100 |  | 4.89 (≈ 12.9 µM) |  | > 11.4 | 33.33 | 50
